The list is not random: actives were taken first. Their share in the collection is about 0.72%.
PKD1 inh: PKD1 (human) kinase inhibition. 200,000 compounds, 0.056% hits. PKD1 kinase fluorescence polarization assay. Q15139. inhibition, % (concentration not given with the values); in the data active means inhibition above about 50%
TNAP act hiacc: TNAP (human) activation, high acceptor | P05186 | activation factor at 20 µM | 200,000 tested, under 10 active | purified TNAP, CDP-star luminescence, 1 M DEA, 30 min; hits give high values; 0 = EDTA background, 1 = DMSO-only activity;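 active means activation factor at least 2 at 20 µM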
Target sequence (P05186 whole entry, looked up): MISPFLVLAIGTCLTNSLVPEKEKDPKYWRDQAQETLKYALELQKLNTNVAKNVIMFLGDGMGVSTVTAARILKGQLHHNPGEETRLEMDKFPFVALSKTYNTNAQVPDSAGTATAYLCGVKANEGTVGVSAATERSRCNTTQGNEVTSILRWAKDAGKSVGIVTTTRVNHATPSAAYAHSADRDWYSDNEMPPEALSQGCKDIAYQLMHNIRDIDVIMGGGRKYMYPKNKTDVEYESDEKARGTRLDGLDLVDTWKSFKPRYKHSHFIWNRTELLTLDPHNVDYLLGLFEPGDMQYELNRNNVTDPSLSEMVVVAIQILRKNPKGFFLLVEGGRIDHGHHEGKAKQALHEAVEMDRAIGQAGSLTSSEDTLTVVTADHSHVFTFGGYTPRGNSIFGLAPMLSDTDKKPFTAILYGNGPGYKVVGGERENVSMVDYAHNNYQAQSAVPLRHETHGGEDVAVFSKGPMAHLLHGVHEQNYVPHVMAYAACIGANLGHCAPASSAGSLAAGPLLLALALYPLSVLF
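Assay system: human TNAP; Input: enzyme diluted 1/800 final; Reagent: CDP-star luminogenic substrate at 100 µM final; Timing: 30 min, room temperature; Signal: luminescence; Evaluation: TNAP activation factor scaled between EDTA and DMSO control wells.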
Arbovirus anti: arbovirus infection inhibition; arbovirus infection cell-based antiviral screen; 200,000 compounds, 0.37% hits; inhibition, % at 10 µM; in the data active means inhibition above about 30%
TNAP inh hiacc: blocks human TNAP under high phosphate acceptor concentration | purified TNAP, CDP-star luminescence, 1 M DEA | inhibition, % at 20 µM | 200,000 compounds, 0.03% hits | AID 1135;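 active means over 50% inhibition of tissue-nonspecific alkaline phosphatase at 20 µM in the single-dose screen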;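 further: plate controls were DMSO wells for no effect and EDTA-quenched wells as full inhibition for full effect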
TNAP inh no acc: TNAP (human) inhibition, acceptor-free conditions; inhibition, % at 20 µM; 200,000 compounds, 0.26% hits; P05186; purified TNAP, CDP-star luminescence, 30 min;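 active means tissue-nonspecific alkaline phosphatase inhibition above about 50% at 20 µM in the single-dose screen, limit read from the data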;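 further: 0% = DMSO negative control and 100% = EDTA positive control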
* marks the source's active call; other numbers are inactive results.

SMILES	PKD1 inh	TNAP act hiacc	Arbovirus anti	TNAP inh hiacc	TNAP inh no acc
Cc1cc(-c2nnc(CCC(=O)NC(Cc3ccccc3)c3ccccc3)o2)no1 (stereo not given)	5	1	7	4	-5
COC(=O)/C=C1/N/C(=N\c2nc(C)cc(C)n2)N(c2ccc(Cl)cc2)C1=O	-14	1	-7	1	-20
O=C(CSc1n[nH]c(-c2ccccc2)n1)c1ccc(O)c(O)c1	8	1	-10	-2	68*
O=C(CNS(=O)(=O)c1ccccc1)NNC(=O)C(Cl)Cl	-3	1.1	5	-6	92*
O=[N+]([O-])c1cc(S(=O)(=O)N2CCCCC2)ccc1NCCCN1CCOCC1	3	0.9	11	5	-5
Cc1cc(SCC(=O)c2ccc(O)c(O)c2)nc2ccccc12	-8	1	4	4	72*
C=CCn1c(C)cc(C(=O)COC(=O)CNC(=O)c2ccccc2)c1C	3	1	0	-4	-11
CCc1nc(SCc2ccc(F)cc2)[nH]c(=O)c1C#N	0	1	40*	1	-4
COc1ccc(-c2csc(/C(C#N)=C\c3ccc(OC)c([N+](=O)[O-])c3)n2)cc1	-4	0.9	-6	8	10
COc1cccc(C2C3=C(N=c4s/c(=C\c5cccc(O)c5)c(=O)n42)c2ccccc2CC3)c1OC (stereo not given)	-1	0.9	-27	9	10
C=CCSc1n[nH]c(-c2ccc(OCCC)cc2)n1	-9	1	-11	-1	50*
Cc1cccc(/C=N/n2c(-c3ccccn3)n[nH]c2=S)c1	6	1	-3	-2	54*
NC(=S)N=Nc1c(O)[nH]c2ccccc12	-7	1	2	4	65*
Cc1ccc(CN2CCN(Cc3cnc(C)[nH]3)CC2CCO)cc1 (stereo not given)	6	1	-2	-4	-5
NC(=O)c1cc([N+](=O)[O-])ccc1NCc1cccnc1	-7	1	37*	4	9
O=C(O)c1cc(-c2ccccc2Cl)n[nH]1	3	0.9	11	10	96*
CC1C=CCC2C(=O)N(c3cc(Cl)ccc3O)C(=O)C12 (stereo not given)	0	1.1	-15	-6	-11
C#CCNC(=O)C1=C[C@H](c2cn(C(C)=O)c3ccccc23)C[C@H](OCc2ccc(CO)cc2)O1	6	1.1	31*	-9	-10
COC(=O)c1cc(-c2cccc(OC)c2)n[nH]1	-3	1	5	-3	46
O=C(CSc1ccc2c(c1)OCCO2)Nc1ccc(N2CCOCC2)cc1	6	1	1	-5	-6
O=C(O)c1[nH]nc2c1COc1ccccc1-2	-7	1	6	0	91*
CCCCCc1nnc(NC(=O)C2COc3ccccc3O2)s1 (stereo not given)	-6	1	46*	-2	2
COc1ccc(C2CC(=O)c3sc(NC(C)=O)nc3C2)cc1 (stereo not given)	-4	1.1	-1	-6	-11
C=CCNC(=S)NNC(=O)c1ccncc1	0	1	2	-4	-63
CC1(C(=O)OCC(=O)c2c[nH]c3ccccc23)CC1(Cl)Cl (stereo not given)	8	1	-12	2	-2
SMILES	PKD1 inh	TNAP act hiacc	Arbovirus anti	TNAP inh hiacc	TNAP inh no acc
N#Cc1c(N2C(=O)Nc3ccccc3N2O)sc2c1CCCCCC2	2	1	35*	-3	-10
Oc1ccc(F)cc1-c1cc(-c2ccc3c(c2)OCCO3)n[nH]1	7	1	32*	-4	-31
CSCC[C@H](NC(=O)c1cccc([N+](=O)[O-])c1C)c1nc2ccccc2[nH]1	6	1	-6	2	-24
CCOC(=O)c1c(C)c(C(=O)N2CCN(c3ccc(F)cc3)CC2)c(C)n1C	0	1	0	-1	0
O=C(O)CC/C(=C\c1ccc(Cl)c([N+](=O)[O-])c1)c1nc2ccccc2s1	-9	1	26	-3	-6
O=C(CSc1ccc(Cl)cc1)NC1CCCc2ccccc21 (stereo not given)	-3	1	-5	-4	-6
O=C(CSc1nc(-c2ccccc2)cs1)NC(=O)NCc1ccco1	0	1	1	-5	-6
CC(C)COc1ccc(C(=O)Nc2sc3c(c2C(=O)O)CC(C)(C)OC3)cc1	0	1	61*	-5	8
O=C(CCNC(=O)Cn1ccc2ccccc2c1=O)NCc1ccccn1	6	1	5	5	2
O=C(O)/C=C/c1cn(Cc2ccccc2)nc1-c1ccccc1	-5	1.1	4	-7	-12
COc1cccc(-c2cc(C(=O)NN3CCOCC3)c3ccccc3n2)c1	1	1	-4	3	-4
Cc1ccc(-n2nc(C)c(NC(=O)CCl)c2C)cc1	-7	1	35*	1	-10
COc1cc(/C=C/c2sc3ccccc3[n+]2CCCS(=O)(=O)[O-])ccc1O	5	0.4	0	57*	55*
O=C(Nc1ccccc1C(=O)O)c1ccc2ccccc2n1	-4	1	42*	-1	1
COc1ccc(C(=O)Nc2sc3c(c2C(=O)O)CC(C)(C)OC3)cc1	-4	1	34*	-2	-8
CCOc1ccc(C(C)=O)cc1CN1C(=O)NC2(CCCCCCC2)C1=O	2	1	10	-1	-7
N#Cc1c(N2C(=O)Nc3ccccc3N2O)sc2c1CCCC2	-6	1	26	-3	-13
O=C(CSCC(=O)N1CCCCC1)OCC(=O)c1c[nH]c2ccccc12	4	1	75*	2	-4
CCN1CCN(CCCNC(=O)C2c3ccccc3C(=O)N(c3ccc(OC)cc3)C2c2ccc(OC)cc2)CC1 (stereo not given)	-4	1	3	2	-11
Cc1ccc(S(=O)(=O)Nc2ccc(N=Nc3ccc(O)cc3)cc2)cc1	-18	0.6	-32	36	26
CC[n+]1ccccc1/C=C/c1ccc(N(C)C)cc1	-7	0.7	0	27	8
COc1ccc(-c2csc(Nc3ncccc3C)n2)cc1OC	-3	1.1	41*	-8	-3
CCc1nn2cc(C(=O)c3ccccc3O)cnc2c1-c1ccc(F)cc1	5	1	41*	1	2
N#C/C(=C\c1ccc(O)c(O)c1)C(=O)NCCCc1ccccc1	-6	0.7	-13	34	79*
CCOC(=O)c1c(C)[nH]c(C(=O)N/N=C\c2ccccc2Cl)c1C	2	1	-17	-2	-13
N#CCCn1cc(/C=N/NC(N)=S)c(-c2ccccc2)n1	-1	1	-8	0	56*
CCOC(=O)N1CCC(Nc2c(Nc3cccc(CC)c3)c(=O)c2=O)CC1	9	1.1	36*	-6	0
